Reference: ChEMBL document CHEMBL3351692, “Discovery and optimization of 1,3,5-trisubstituted pyrazolines as potent and highly selective allosteric inhibitors of protein kinase C-ζ” (J Med Chem, 2014)

molecular target: T1, Protein kinase C zeta type (Homo sapiens, UniProt Q05513); assay: Inhibition of human PKCzeta assessed as phosphorylation reaction after 4 mins incubation by cell-free assay; settings: not given
T1 sequence (Q05513 whole entry): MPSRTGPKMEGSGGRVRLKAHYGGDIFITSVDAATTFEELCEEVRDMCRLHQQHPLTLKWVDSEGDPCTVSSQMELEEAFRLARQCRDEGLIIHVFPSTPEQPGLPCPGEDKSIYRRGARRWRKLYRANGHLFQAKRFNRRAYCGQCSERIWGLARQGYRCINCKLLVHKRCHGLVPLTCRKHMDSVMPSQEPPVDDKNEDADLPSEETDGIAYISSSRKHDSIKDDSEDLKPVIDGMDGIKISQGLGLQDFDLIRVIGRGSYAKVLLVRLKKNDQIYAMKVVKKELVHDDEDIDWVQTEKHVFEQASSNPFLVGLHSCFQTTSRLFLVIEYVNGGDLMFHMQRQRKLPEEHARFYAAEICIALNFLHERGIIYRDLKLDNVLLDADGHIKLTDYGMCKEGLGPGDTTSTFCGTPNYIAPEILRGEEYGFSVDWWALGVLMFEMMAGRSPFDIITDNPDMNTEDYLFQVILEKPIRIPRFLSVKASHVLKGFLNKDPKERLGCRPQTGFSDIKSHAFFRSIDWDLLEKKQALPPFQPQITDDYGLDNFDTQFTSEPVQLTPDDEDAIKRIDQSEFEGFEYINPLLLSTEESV

SMILES	IC50
CC(C)(C)C1=NN(c2ccc(F)c(Cl)c2)C(c2ccc(O)cc2)C1 (centres undefined)	0.9 µM
CC(C)(C)C1=NN(c2ccc(F)c(F)c2F)C(c2ccc(O)cc2)C1 (centres undefined)	0.7 µM
CC(C)(C)C1=NN(c2cccc(C(F)(F)F)c2)C(c2ccc(O)cc2)C1 (centres undefined)	2.7 µM
Oc1ccc(C2CC(c3ccccc3O)=NN2c2cccc(Cl)c2)cc1F (centres undefined)	2.9 µM
CC(C)(C)C1=NN(c2ccc(Cl)cc2)C(c2cccc(O)c2)C1 (centres undefined)	5.3 µM
CC(C)(C)C1=NN(c2ccc(C(F)(F)F)cc2)C(c2ccc(O)cc2)C1 (centres undefined)	8.8 µM
CC(C)(C)C1=NN(c2cccc(F)c2)C(c2ccc(O)cc2)C1 (centres undefined)	2.2 µM
CC(C)(C)C1=NN(c2ccc(F)cc2)C(c2ccc(O)cc2)C1 (centres undefined)	9.4 µM
Oc1ccc(C2CC(c3ccccc3O)=NN2c2ccc(Cl)cc2)cc1O (centres undefined)	< 0.1 µM
Oc1ccc(C2CC(c3ccccc3)=NN2c2ccc(Cl)cc2)cc1 (centres undefined)	3.5 µM
Oc1ccccc1C1=NN(c2cccc(Cl)c2)C(c2ccc(O)c(F)c2F)C1 (centres undefined)	6.6 µM
Nc1ccc(C2=NN(c3ccc(Cl)cc3)C(c3ccc(O)cc3)C2)cc1 (centres undefined)	5.4 µM
Oc1ccccc1C1=NN(c2cccc(Cl)c2)C(c2cc(F)c(O)c(F)c2)C1 (centres undefined)	11.1 µM
Oc1ccc(C2CC(c3ccccc3)=NN2c2cccc(Cl)c2)cc1 (centres undefined)	2.1 µM
CC(C)(C)C1=NN(c2cccc(Cl)c2)C(c2ccc(O)cc2)C1 (centres undefined)	5.2 µM
CC(C)(C)C1=NN(c2ccc(Br)cc2)C(c2ccc(O)cc2)C1 (centres undefined)	11.4 µM
CC(C)(C)C1=NN(c2ccc(Cl)cc2)C(c2ccc(O)c(F)c2)C1 (centres undefined)	3.8 µM
Oc1ccc(C2CC(c3ccccn3)=NN2c2cccc(Cl)c2)cc1 (centres undefined)	6.2 µM
Oc1ccc(C2=NN(c3cccc(Cl)c3)C(c3ccc(O)c(F)c3)C2)c(O)c1 (centres undefined)	< 0.1 µM

system: RAW264.7; assay: Cytotoxicity against mouse RAW264.7 cells assessed as living cells at 7.5 uM by MTT assay; format: cell-based; settings: raw264.7, 7.5 µM
In short: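 RAW 264.7 macrophages: MTT viability assay run in parallel with each nitrite (Griess) experiment, same cell line and same compound treatment conditions.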

SMILES	Activity
CC(C)(C)C1=NN(c2ccc(F)c(Cl)c2)C(c2ccc(O)cc2)C1 (centres undefined)	Non-toxic
CC(C)(C)C1=NN(c2ccc(F)c(F)c2F)C(c2ccc(O)cc2)C1 (centres undefined)	Non-toxic
Oc1ccc(C2CC(c3ccc[nH]3)=NN2c2cccc(Cl)c2)cc1 (centres undefined)	Non-toxic
CC(C)(C)C1=NN(c2cccc(C(F)(F)F)c2)C(c2ccc(O)cc2)C1 (centres undefined)	Non-toxic
Oc1ccc(C2CC(c3ccccc3O)=NN2c2cccc(Cl)c2)cc1F (centres undefined)	Non-toxic
CC(C)(C)C1=NN(c2ccc(Cl)cc2)C(c2cccc(O)c2)C1 (centres undefined)	Non-toxic
CC(C)(C)C1=NN(c2ccc(C(F)(F)F)cc2)C(c2ccc(O)cc2)C1 (centres undefined)	Non-toxic
CC(C)(C)C1=NN(c2ccccc2F)C(c2ccc(O)cc2)C1 (centres undefined)	Non-toxic
CC(C)(C)C1=NN(c2ccc(F)c(F)c2)C(c2ccc(O)cc2)C1 (centres undefined)	Non-toxic
CC(C)(C)C1=NN(c2ccc(Cl)cc2)C(c2ccc(C#N)cc2)C1 (centres undefined)	Non-toxic
Cc1ccc(N2N=C(C(C)(C)C)CC2c2ccc(O)cc2)c(C)c1 (centres undefined)	Non-toxic
CC(C)(C)C1=NN(c2ccc(Cl)cc2Cl)C(c2ccc(O)cc2)C1 (centres undefined)	Non-toxic
CC(C)(C)C1=NN(c2ccc(F)cc2F)C(c2ccc(O)cc2)C1 (centres undefined)	Non-toxic
COc1ccccc1C1=NN(c2ccc(Cl)cc2)C(c2ccc(O)cc2)C1 (centres undefined)	Non-toxic
CC1C(c2ccccc2O)=NN(c2cccc(Cl)c2)C1c1ccc(O)c(F)c1 (centres undefined)	Non-toxic
CC(C)(C)C1=NN(c2cccc(F)c2)C(c2ccc(O)cc2)C1 (centres undefined)	Non-toxic
CC(C)(C)C1=NN(c2ccc(F)cc2)C(c2ccc(O)cc2)C1 (centres undefined)	Non-toxic
Oc1ccc(C2CC(c3ccccc3O)=NN2c2ccc(Cl)cc2)cc1O (centres undefined)	Non-toxic
Oc1ccc(C2CC(c3ccccc3)=NN2c2ccc(Cl)cc2)cc1 (centres undefined)	Non-toxic

SMILES	Activity
Oc1ccccc1C1=NN(c2cccc(Cl)c2)C(c2ccc(O)c(F)c2F)C1 (centres undefined)	Non-toxic
Oc1ccc(C2CC(c3cccs3)=NN2c2ccc(Cl)cc2)cc1 (centres undefined)	Non-toxic
CC(C)(C)C1=NN(c2ccc(C(=O)O)cc2)C(c2ccc(O)cc2)C1 (centres undefined)	Non-toxic
CC(C)c1ccc(N2N=C(C(C)(C)C)CC2c2ccc(O)cc2)cc1 (centres undefined)	Non-toxic
Cc1cccc(N2N=C(C(C)(C)C)CC2c2ccc(O)cc2)c1 (centres undefined)	Non-toxic
Nc1ccc(C2=NN(c3ccc(Cl)cc3)C(c3ccc(O)cc3)C2)cc1 (centres undefined)	Non-toxic
Oc1ccccc1C1=NN(c2cccc(Cl)c2)C(c2cc(F)c(O)c(F)c2)C1 (centres undefined)	Non-toxic
CC(C)(C)C1=NN(c2ccc(O)cc2)C(c2ccc(O)cc2)C1 (centres undefined)	Non-toxic
Oc1ccc(C2CC(c3ccccc3Cl)=NN2c2ccc(Cl)cc2)cc1 (centres undefined)	Non-toxic
CC(C)(C)C1=NN(c2ccc(O)cc2)C(c2ccc(Cl)cc2)C1 (centres undefined)	Non-toxic
Oc1ccc(C2CC(c3ccccc3)=NN2c2cccc(Cl)c2)cc1 (centres undefined)	Non-toxic
CC(C)(C)C1=NN(c2cccc(Cl)c2)C(c2ccc(O)cc2)C1 (centres undefined)	Non-toxic
CC(C)(C)C1=NN(c2ccc(Br)cc2)C(c2ccc(O)cc2)C1 (centres undefined)	Non-toxic
CC(C)(C)C1=NN(c2ccc(Cl)cc2)C(c2ccc(O)c(F)c2)C1 (centres undefined)	Non-toxic
CCOc1ccccc1C1=NN(c2ccc(Cl)cc2)C(c2ccc(O)cc2)C1 (centres undefined)	Non-toxic
CC(C)(C)C1=NN(c2c(Cl)cccc2Cl)C(c2ccc(O)cc2)C1 (centres undefined)	Non-toxic
Cc1ccc(N2N=C(C(C)(C)C)CC2c2ccc(O)cc2)cc1 (centres undefined)	Non-toxic
Oc1ccc(C2CC(c3ccccn3)=NN2c2cccc(Cl)c2)cc1 (centres undefined)	Non-toxic
Oc1ccc(C2=NN(c3cccc(Cl)c3)C(c3ccc(O)c(F)c3)C2)c(O)c1 (centres undefined)	Non-toxic

molecular target: T1, Protein kinase C zeta type; assay: Inhibition of PKCzeta in human U937 cells assessed as inhibition of TNFalpha-induced NF-kappaB activation by reporter gene assay; format: cell-based, U-937; settings: not given

SMILES	IC50
CC(C)(C)C1=NN(c2ccc(F)c(Cl)c2)C(c2ccc(O)cc2)C1 (centres undefined)	1900 nM
CC(C)(C)C1=NN(c2ccc(F)c(F)c2F)C(c2ccc(O)cc2)C1 (centres undefined)	3100 nM
CC(C)(C)C1=NN(c2cccc(C(F)(F)F)c2)C(c2ccc(O)cc2)C1 (centres undefined)	2700 nM
CC(C)(C)C1=NN(c2ccc(Cl)cc2)C(c2cccc(O)c2)C1 (centres undefined)	2000 nM
Oc1ccccc1C1=NN(c2cccc(Cl)c2)C(c2ccc(O)c(F)c2F)C1 (centres undefined)	1400 nM
Oc1ccccc1C1=NN(c2cccc(Cl)c2)C(c2cc(F)c(O)c(F)c2)C1 (centres undefined)	2500 nM
CC(C)(C)C1=NN(c2ccc(Cl)cc2)C(c2ccc(O)c(F)c2)C1 (centres undefined)	3700 nM
Oc1ccc(C2=NN(c3cccc(Cl)c3)C(c3ccc(O)c(F)c3)C2)c(O)c1 (centres undefined)	1100 nM

molecular target: T2, Protein kinase C iota type (Homo sapiens) (UniProt P41743); assay: Inhibition of PKCiota (unknown origin) at 20 uM; settings: not given
T2 sequence (whole entry): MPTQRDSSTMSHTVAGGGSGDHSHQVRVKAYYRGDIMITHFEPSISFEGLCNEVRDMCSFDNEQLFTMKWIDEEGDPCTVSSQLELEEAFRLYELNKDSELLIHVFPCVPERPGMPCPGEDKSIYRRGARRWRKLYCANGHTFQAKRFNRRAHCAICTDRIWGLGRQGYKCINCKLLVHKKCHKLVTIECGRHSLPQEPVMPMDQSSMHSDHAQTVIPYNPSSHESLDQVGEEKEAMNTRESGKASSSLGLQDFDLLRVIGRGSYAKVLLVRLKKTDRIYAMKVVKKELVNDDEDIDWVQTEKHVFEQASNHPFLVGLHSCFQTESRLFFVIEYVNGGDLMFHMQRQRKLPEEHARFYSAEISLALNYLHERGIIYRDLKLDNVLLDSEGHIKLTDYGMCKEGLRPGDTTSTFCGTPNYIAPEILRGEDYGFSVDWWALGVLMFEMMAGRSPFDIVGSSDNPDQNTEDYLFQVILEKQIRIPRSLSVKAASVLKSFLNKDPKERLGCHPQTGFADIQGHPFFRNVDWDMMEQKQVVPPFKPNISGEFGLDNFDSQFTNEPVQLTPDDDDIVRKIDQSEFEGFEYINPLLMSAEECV
In short: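 Cell-free radiometric kinase assay with purified recombinant PKCι under conditions similar to the PKCζ assay. Reaction mixtures preincubated 4 min at 37 °C, then phosphorylation started with γ32P-ATP/Mg2+. Mean of at least two experiments.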

SMILES	inhibition
CC(C)(C)C1=NN(c2ccc(F)c(Cl)c2)C(c2ccc(O)cc2)C1 (centres undefined)	31.6%
CC(C)(C)C1=NN(c2ccc(F)c(F)c2F)C(c2ccc(O)cc2)C1 (centres undefined)	7.8%
Oc1ccc(C2CC(c3ccc[nH]3)=NN2c2cccc(Cl)c2)cc1 (centres undefined)	20.3%
CC(C)(C)C1=NN(c2cccc(C(F)(F)F)c2)C(c2ccc(O)cc2)C1 (centres undefined)	17%
Oc1ccc(C2CC(c3ccccc3O)=NN2c2cccc(Cl)c2)cc1F (centres undefined)	25.2%
CC(C)(C)C1=NN(c2ccc(Cl)cc2)C(c2cccc(O)c2)C1 (centres undefined)	17.4%
CC(C)(C)C1=NN(c2ccc(F)c(F)c2)C(c2ccc(O)cc2)C1 (centres undefined)	23.7%
CC1C(c2ccccc2O)=NN(c2cccc(Cl)c2)C1c1ccc(O)c(F)c1 (centres undefined)	23.1%
CC(C)(C)C1=NN(c2cccc(F)c2)C(c2ccc(O)cc2)C1 (centres undefined)	19.3%
Oc1ccc(C2CC(c3ccccc3O)=NN2c2ccc(Cl)cc2)cc1O (centres undefined)	44.1%
Oc1ccc(C2CC(c3ccccc3)=NN2c2ccc(Cl)cc2)cc1 (centres undefined)	31.6%
Oc1ccccc1C1=NN(c2cccc(Cl)c2)C(c2ccc(O)c(F)c2F)C1 (centres undefined)	39.2%
Cc1cccc(N2N=C(C(C)(C)C)CC2c2ccc(O)cc2)c1 (centres undefined)	13.9%
Nc1ccc(C2=NN(c3ccc(Cl)cc3)C(c3ccc(O)cc3)C2)cc1 (centres undefined)	38.7%
Oc1ccccc1C1=NN(c2cccc(Cl)c2)C(c2cc(F)c(O)c(F)c2)C1 (centres undefined)	45.2%
Oc1ccc(C2CC(c3ccccc3)=NN2c2cccc(Cl)c2)cc1 (centres undefined)	45.5%
CC(C)(C)C1=NN(c2cccc(Cl)c2)C(c2ccc(O)cc2)C1 (centres undefined)	43.5%
CC(C)(C)C1=NN(c2ccc(Cl)cc2)C(c2ccc(O)c(F)c2)C1 (centres undefined)	29.7%
Oc1ccc(C2CC(c3ccccn3)=NN2c2cccc(Cl)c2)cc1 (centres undefined)	24.1%
